Env fusion inh: inhibitors of HIV-1 Env-driven cell-cell fusion, primary screen, HeLa-JRFL effector, CEM21 target cells, luciferase; inhibition, % at 12.3 µM; 360,000 tested, 1.1% active; AID 651610, 2012;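 active means mean replicate inhibition score of at least 50 and every replicate individually at or above 50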;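 further: 0% = plate neutral controls and 100% = maraviroc near 300 nM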
Wnt bcat act: Wnt/beta-catenin pathway activators, primary screen, cell-based, plate reader, single point; Wnt/beta-catenin reporter cell assay, activator; activation, % at 9.35 µM; 300,000 tested, 1.2% active; AID 743398, 2014; in the data active means activation above about 30%, passing the limit was not always enough;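 further: 0% = neutral control wells and 100% = positive control wells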
MITF act: activators of MITF-driven TRPM1 promoter reporter, primary screen, cell-based, SK-MEL-5, luciferase, single point. SK-MEL-5 TRPM1-promoter luciferase, 24 h; % of positive control, neutral wells = 0. activation, % at 12.5 µM. 300,000 tested, 0.75% active. AID 588334, 2011;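 active means mean activation of at least 80% with every replicate also reaching 80%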;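 further: 0% = neutral control wells and 100% = parthenolide positive control wells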
esBAF inh: Bmi1 luciferase reporter increase in mESCs, primary screen, esBAF inhibitor project, mouse ES cells, Bmi1 luciferase knock-in, single point. 24 h; 100% = twice the neutral-well signal. reporter increase, % at 12.5 µM. 350,000 tested, 2% active. AID 602393, 2012; in the data active means activation above about 40%;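 further: 0% = median of the plate's neutral control wells and 100% = double that signal; a rise in the Bmi1 reporter signal indicates esBAF inhibition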
Cneo AK release: Cryptococcus neoformans cell lysis inducers, primary screen, AK release luminescence, single concentration. AID 651654, 2012. 360,000 tested, 0.2% active. lysis activity, % at 15 µM. C. neoformans lysis, adenylate kinase release luminescence, 4 h; normalised: neutral wells 0, clomiphene wells 100;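 active means mean lysis activity across replicates of at least 80%, whatever share of replicates individually reach that level; inactive means mean lysis activity below 80%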
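Assay system: C. neoformans cells. Amount: yeast cell density of 5 × 10^6 cells/mL. Technique: AK luminescence. Buffer or medium: YPD. Times: static 4 h at 37 °C with compound, 1 h detection. Dosing: single-point compound dose. Read-out: lysis from increased AK signal.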
ERAP1 inh: human ERAP1 aminopeptidase inhibitors, primary screen, biochemical, single point, plate reader; Endoplasmic reticulum aminopeptidase 1 (Homo sapiens), Q9NZ08; recombinant ERAP1, Leu-AMC fluorescence, 60 min; inhibition, % at 10.7 µM; 340,000 tested, 0.15% active; AID 652197, 2013;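 active means mean replicate inhibition of at least 30%, or all replicates individually reaching that 30% level; inactive means mean below 30% and not every replicate reaching it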;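 further: 0% = neutral control wells and 100% = L-leucinethiol positive control wells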
Target sequence (Q9NZ08 whole entry, looked up): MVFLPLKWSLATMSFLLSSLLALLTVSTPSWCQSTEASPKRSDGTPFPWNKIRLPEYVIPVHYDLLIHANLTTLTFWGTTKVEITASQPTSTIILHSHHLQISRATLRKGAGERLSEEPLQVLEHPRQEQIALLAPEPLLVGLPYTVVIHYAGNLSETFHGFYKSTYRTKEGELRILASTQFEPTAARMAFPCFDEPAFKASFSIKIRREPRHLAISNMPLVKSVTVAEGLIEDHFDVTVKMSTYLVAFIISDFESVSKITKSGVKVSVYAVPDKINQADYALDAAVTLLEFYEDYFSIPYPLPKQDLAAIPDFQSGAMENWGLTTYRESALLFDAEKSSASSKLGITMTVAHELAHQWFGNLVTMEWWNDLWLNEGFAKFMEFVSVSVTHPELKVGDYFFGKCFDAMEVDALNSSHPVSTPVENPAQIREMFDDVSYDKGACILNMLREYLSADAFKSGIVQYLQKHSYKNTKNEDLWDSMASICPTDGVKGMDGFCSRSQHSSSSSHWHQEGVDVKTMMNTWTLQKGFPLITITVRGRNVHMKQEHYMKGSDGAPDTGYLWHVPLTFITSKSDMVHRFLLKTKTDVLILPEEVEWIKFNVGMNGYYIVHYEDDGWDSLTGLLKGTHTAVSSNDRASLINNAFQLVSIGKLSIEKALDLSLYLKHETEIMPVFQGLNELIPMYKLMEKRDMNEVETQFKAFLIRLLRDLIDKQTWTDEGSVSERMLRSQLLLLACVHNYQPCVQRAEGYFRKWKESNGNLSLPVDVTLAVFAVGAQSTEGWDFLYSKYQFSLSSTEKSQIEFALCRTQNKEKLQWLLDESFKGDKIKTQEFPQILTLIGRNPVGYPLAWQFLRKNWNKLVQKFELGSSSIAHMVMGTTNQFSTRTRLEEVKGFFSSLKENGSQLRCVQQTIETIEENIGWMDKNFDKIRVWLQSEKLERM
An asterisk follows results filed as active; i = inactive; u = inconclusive; x = not tested or not shown; [ ] = another dose, or the depositor's remark. The list is not random: actives were taken first. Their share in the collection is about 3.5%.

SMILES	Env fusion inh	Wnt bcat act	MITF act	esBAF inh	Cneo AK release	ERAP1 inh
CC1(CC(=O)N/N=C/c2ccc(-c3ccc(C(=O)O)cc3)o2)OCCO1	x	0.2	2.3	3.3	-0.3	9.9
C[C@H]1CN([C@@H](C)CO)S(=O)(=O)c2ccc(C#Cc3ccccc3F)cc2O[C@@H]1CN(C)CC1CCOCC1	21.3[16.7 µM]	x	x	-6.9	0.3	1.2
CN1C(=O)c2cc(NC(=O)c3cccc(C(F)(F)F)c3)ccc2OC[C@H]2O[C@@H](CC(=O)NCCN3CCCC3)CC[C@H]21	x	x	x	1.0	3.7	3.0
C/C=C/c1ccc2c(c1)O[C@H](CN(C)C(=O)NC1CCCCC1)[C@H](C)CN([C@@H](C)CO)S2(=O)=O	56.2*[16.7 µM]	x	x	3.0	6.8	-1.8
C[C@H]1CN([C@@H](C)CO)C(=O)c2cc(-c3ccccc3)cnc2O[C@H]1CN(C)Cc1cccnc1	-8.7[16.7 µM]	x	x	-9.2	57.2	-6.4
O=C(Nc1nnc(-c2ccncc2)s1)C1CCCO1 (centres undefined)	-22.8	x	10.7	9.4	1.6	x
NS(=O)(=O)c1ccc(CCNC(=O)c2cc(-c3ccc(Br)cc3)nc3ccccc23)cc1	-4.6	-2.4	20.7	x	x	x
COc1ccc(/C=N/NC(=O)c2ccn[nH]2)cc1CSc1ccccn1	-16.5	0.0	32.5	44.9*	0.0	-1.6
C[C@@H]1CN([C@@H](C)CO)C(=O)c2cc(C#CCN(C)C)cnc2O[C@H]1CN(C)S(=O)(=O)c1ccccc1	-11.7[16.7 µM]	x	x	0.0	53.9	4.6
C=CC[C@H](CC(=O)N(CCO)Cc1ccccc1)C(=O)N[C@H](COC(=O)[C@@H](CC=C)CC(=O)OC(C)(C)C)Cc1c[nH]c2ccccc12	64.1*	-8.4	-18.0	5.0	-0.3	x
O=C(Nc1ccc2c(c1)OCO2)c1cc(Cl)ccn1	-65.0	-1.2	57.1	44.3*	11.6	-0.1
Fc1ccccc1Cn1nnc(-c2ccc3c(c2)OCO3)n1	-112.4	70.8*	66.9	21.7	-9.4	x
c1cnc2c(OCc3cn4cccnc4n3)cccc2c1	x	-0.1	1.9	12.1	12.9	x
CC1(C)CC(=O)C=C(c2ccc(CO)cc2)C1=O	4.7	-1.6	x	-6.8	12.1	12.1
C[C@@H]1CN([C@H](C)CO)C(=O)CCCn2cc(nn2)CO[C@H]1CN(C)Cc1ccc(-c2ccccc2)cc1	6.6[16.7 µM]	x	x	0.5	59.5	-2.2
O=C(Nc1ccc(F)cc1F)c1ccc2ncsc2c1	-33.4	5.0	22.1	66.9*	-0.3	1.9
C[C@H](CO)N1C[C@H](C)[C@@H](CN(C)S(=O)(=O)c2ccc(F)cc2)Oc2c(NC(=O)c3cnccn3)cccc2C1=O	12.4[16.7 µM]	x	x	-1.2	x	-1.9
COc1ccccc1C(=O)NC1CCCCCCC1	-109.0	12.0	-2.3	17.7	2.2	x
Brc1csc(/C=N/Nc2nc3ccccc3s2)c1	-424.9	x	84.1*	x	x	x
O=C(NCCc1ccccc1)c1ccc(NC(=O)C2CC2)cc1	-12.7	9.8	59.0	45.4*	3.1	0.7
COCC(=O)Nc1ccc2c(c1)C(=O)N(C)[C@@H]1CC[C@@H](CC(=O)NCCc3ccccc3)O[C@H]1CO2	-15.8[16.7 µM]	x	x	-3.3	-0.3	3.6
COc1ccc(C(=O)O/N=C(/c2cccs2)C(C)(C)C)cc1	7.7	4.5	-3.6	3.2	0.1	-1.0
O=C(Nc1ccc(Cl)c(Cl)c1)c1ccc(Cl)c(Cl)c1	-22.3	19.5	53.0	u	-0.9	0.6
O=C1CC(/C=C/c2ccncc2)=Nc2ccccc2N1	2.8	0.0	-3.9	88.2*	8.9	-0.2
COC(=O)[C@H](Cc1ccccc1)NC(=O)c1cc(COc2c(F)cccc2F)on1	-47.8	18.0	46.5	51.8*	-2.6	2.5
SMILES	Env fusion inh	Wnt bcat act	MITF act	esBAF inh	Cneo AK release	ERAP1 inh
COc1ccc(-c2cc(C(=O)NNC(=S)NC(=O)c3c(-c4ccccc4)noc3C)[nH]n2)cc1	69.4*	-4.2	8.5	x	x	1.5
COc1ccc(C(=O)CCNc2cccc(Cl)c2)cc1	-23.8	68.6*	74.2	x	0.9	x
Cc1cc(C)n2nc(SCC(=O)N3CCc4ccccc43)nc2n1	-4.1	-2.5	-0.9	x	x	x
C[C@H]1CN([C@@H](C)CO)C(=O)Cc2cc(NS(=O)(=O)c3cn(C)cn3)ccc2O[C@H]1CN(C)Cc1ccc(Oc2ccccc2)cc1	-9.9[16.7 µM]	x	x	-0.7	0.4	2.2
O=C(N[C@@H]1C=C[C@@H](CC(=O)N2CCc3ccccc3C2)O[C@H]1CO)C1CC1	3.2[16.7 µM]	x	x	1.0	-14.3	x
CC(/C=N/NC(=O)c1cccs1)=C\c1ccco1	-32.1	38.9*	72.4	98.2*	0.0	-3.2
COc1cc(C)nc(NC(=S)N(C)C(=O)c2ccccc2)n1	0.0	46.5*	x	x	-3.5	-1.9
Cc1ccc(S(=O)(=O)Nc2ccc3c(c2)C(=O)N([C@H](C)CO)C[C@H](C)[C@H](CN(C)Cc2ccc4c(c2)OCO4)O3)cc1	x	x	x	1.2	1.9	2.7
COCC#Cc1cnc2c(c1)C(=O)N([C@H](C)CO)C[C@@H](C)[C@H](CN(C)C(=O)C1CC1)O2	-2.9[16.7 µM]	x	x	x	3.2	-2.0
CCCC(=O)N1CCCC(C(=O)c2cccc(OC(C)C)c2)C1 (centres undefined)	-2.1	1.4	x	53.9*	-1.0	0.8
CCOc1ccc(-c2cc(C(=O)N/N=C(\C)c3cccnc3)c3ccccc3n2)cc1	-125.6	19.8	88.0*	19.7	-10.1	-5.1
CCC(=O)NCCc1nc2cc(NC(=O)c3ccc(Cl)cc3)ccc2n1C	-24.0	37.3*	122.9*	30.4	-4.1	-2.0
Cc1cccc([C@@H]2[C@@H]3C(=O)N(Cc4ccccc4)C(=O)[C@@H]3[C@]3(CC(C)C)C(=O)N(c4cccc(Cl)c4)C(=O)N23)c1	55.4*	-6.6	0.5	4.7	-2.6	-2.3
CCOC(=O)N1CCN(C(=O)c2ccc3oc(CCCc4ccccc4)nc3c2)CC1	-115.7	33.9*	38.1	80.9*	-7.3	-1.3
Cc1[nH]c2ccccc2c1SCC(=O)N1CCCc2ccccc21	69.0*	-2.5	-2.5	5.8	25.6	4.3
Cc1ccc(S(=O)(=O)Nc2ccc3c(c2)CC(=O)N([C@@H](C)CO)C[C@@H](C)[C@H](CN(C)S(=O)(=O)c2c(C)noc2C)O3)cc1	-5.3[16.7 µM]	x	x	4.3	-6.6	-0.7
COCCCNCC(O)COc1cccc2[nH]c(C)cc12 (centres undefined)	9.7	x	-5.4	x	x	32.2*
CCOC(=O)c1cnc2c(-c3ccccc3)cnn2c1N	i	38.4*	59.3	-14.7	-2.0	x
C[C@H]1CN([C@@H](C)CO)C(=O)c2cc(NC(=O)Cn3cnnn3)ccc2O[C@@H]1CN(C)S(C)(=O)=O	-14.9[16.7 µM]	x	x	-3.0	-2.7	-0.9

Screens from PubChem.
